{
  "source": "paper PMC3291815",
  "about": "(Circulation Research, 2011)",
  "molecules": {"B1": {"name": "CD40L (recombinant, His- and c-myc-tag fusion protein, E108 to L261) (ligand)", "chain": "ENSFEMQKGDQNPQIAAHVISEASSKTTSVLQWAEKGYYTMSNNLVTLENGKQLTVKRQGLYYIYAQVTFCSNREASSQAPFIASLCLKSPGRFERILLRAANTHSSAKPCGQQSIHLGGVFELQPGASVFVNVTDPSQVSHGTGFTSFGLLKL"}},
  "key": {"[1]": {"biological_target": "T1, CD40L-Mac-1 I-domain interaction (Homo sapiens, UniProt P29965)", "T1 sequence (P29965 108-261)": "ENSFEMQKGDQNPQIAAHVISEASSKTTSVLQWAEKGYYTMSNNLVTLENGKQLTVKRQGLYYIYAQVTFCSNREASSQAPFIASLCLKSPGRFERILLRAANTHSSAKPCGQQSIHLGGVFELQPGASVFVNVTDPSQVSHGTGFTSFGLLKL", "assay_type": "binding", "procedure,_shortened": "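Recombinant CD40L (residues E108–L261, His- and c-myc-tagged) was incubated with immobilized Mac-1 I-domain alongside a range of cyclized peptide or scrambled peptide concentrations. Bound CD40L was detected with anti-c-myc-HRP and TMB substrate by colorimetric read-out. Anti-CD40L (100 μg/ml) and saline served as controls.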"}, "[2]": {"assay_type": "in vivo, C57BL/6J mice", "settings": "after intraperitoneal injection, FITC-coupled peptide, plasma fluorescence", "procedure,_shortened": "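C57BL/6J mice received a single intraperitoneal injection of FITC- or TAMRA-labelled cyclized peptide or its scrambled control, at 100 or 200 μg. Plasma samples were collected at set time points, and peptide level was followed by plasma fluorescence.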"}, "[3]": {"test_system": "Murine fibroblasts over-expressing CD40L", "assay_type": "cell-based", "settings": "flow cytometry; not to mock-transfected control cells"}, "[4]": {"biological_target": "B1", "test": "dynamic cell adhesion assay"}, "[5]": {"biological_target": "T2, Mac-1 I-domain (recombinant, His-tag fusion protein, R115 to S340) (UniProt P11215 131-356)", "T2 sequence (P11215 131-356)": "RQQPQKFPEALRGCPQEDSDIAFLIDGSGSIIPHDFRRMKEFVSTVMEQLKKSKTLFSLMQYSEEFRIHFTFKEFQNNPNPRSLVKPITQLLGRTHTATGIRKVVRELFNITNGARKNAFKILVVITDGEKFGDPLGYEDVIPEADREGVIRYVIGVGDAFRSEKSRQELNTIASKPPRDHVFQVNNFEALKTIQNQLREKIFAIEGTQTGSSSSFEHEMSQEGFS", "test": "SPR"}, "[6]": {"biological_target": "T2, Mac-1 I-domain (recombinant, His-tag …)", "test": "SPR", "remark": "listed apart in the source"}},
  "note": "Like-named read-outs stand apart in the source and are kept apart here. Positions of bridges follow the written chain, without caps; N, C: chain ends. No end group written: not given here.",
  "data": [
    {"molecule": "EQLKKSKTL [M7]", "values": [
      {"measurement": "IC50", "setting": "[1]", "value": "200 to 900", "unit": "nM"}
    ]},
    {"molecule": "FITC-labeled cM7: cM7 coupled to fluorescein isothiocyanate (CEQLKKSKTLC; disulfide 1-11; also: FITC coupled, site not given here)", "values": [
      {"measurement": "Time of highest plasma availability", "setting": "[2]", "value": 30, "unit": "min"},
      {"measurement": "Binding to Murine fibroblasts over-expressing CD40L", "setting": "[3]", "value": "concentration-dependently bound"}
    ]},
    {"molecule": "CEQLKKSKTLC (disulfide 1-11)", "note": "[cM7, cyclised version of peptide M7]", "values": [
      {"measurement": "IC50", "setting": "[4]", "value": 206, "unit": "nM"}
    ]},
    {"molecule": "B1", "values": [
      {"measurement": "Kd", "setting": "[5]", "value": 214, "unit": "nM"},
      {"measurement": "Kd", "setting": "[6]", "value": 671, "unit": "nM"}
    ]}
  ]
}
